High-throughput results as filed in PubChem.
MrgX1 antag: blocks BAM8-22 activation of human MrgX1 receptor. Q96LB2. MRGX1-HEK293 calcium flux, Fluo-4, BAM8-22 antagonism; hits give low values. B-score at 10 µM. actives 1.3% (n = 310,000);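 active = calcium-response B-score plate-corrected more than 3 library SD below zero, starting fluorescence within 5 deviations, no agonist response on first addition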;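 note: peak minus trough fluorescence over baseline after final BAM8-22 challenge near maximal dose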
Target sequence (Q96LB2 whole entry, looked up): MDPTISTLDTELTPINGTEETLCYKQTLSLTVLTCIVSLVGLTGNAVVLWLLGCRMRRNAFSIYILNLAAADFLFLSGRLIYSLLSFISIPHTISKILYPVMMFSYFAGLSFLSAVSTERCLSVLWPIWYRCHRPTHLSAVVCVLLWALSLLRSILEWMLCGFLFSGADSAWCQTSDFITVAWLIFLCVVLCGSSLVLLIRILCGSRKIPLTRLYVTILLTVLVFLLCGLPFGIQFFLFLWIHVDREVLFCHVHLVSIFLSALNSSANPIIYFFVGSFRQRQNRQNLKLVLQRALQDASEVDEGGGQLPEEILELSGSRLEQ
RGS4 inh: inhibitors of human RGS4; P49798; HEK293 M3R/RGS4 inducible, Fluo-4 calcium flux; hits give high values; triggered by carbachol at its EC20; B-score at 10 µM; actives 0.45% (n = 310,000);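 active = B-score, a plate-corrected calcium signal, over three deviations above library mean, with baseline fluorescence within five deviations of library mean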;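 note: RGS4 expression induced by doxycycline in cells with stable M3 receptor; B-score is computed from the integrated fluorescence ratio over baseline after carbachol; higher B-score means a larger calcium signal and so more RGS4 inhibition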
Target sequence (P49798 whole entry, looked up): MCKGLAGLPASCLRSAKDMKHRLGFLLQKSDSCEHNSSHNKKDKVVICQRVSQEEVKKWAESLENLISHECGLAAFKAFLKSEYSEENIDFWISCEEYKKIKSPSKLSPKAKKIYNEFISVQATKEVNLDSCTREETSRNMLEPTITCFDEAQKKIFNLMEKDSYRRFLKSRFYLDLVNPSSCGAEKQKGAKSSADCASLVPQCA
RGS4 pot: potentiators or activators of RGS4 | HEK293 M3R/inducible RGS4, carbachol calcium flux Fluo4; hits give low values | B-score at 10 µM | actives 0.92% (n = 310,000) | AID 463111;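 active = B-score of the integrated calcium signal more than 4 SD below the library mean, with starting fluorescence not abnormally high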;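 note: negative B-score means reduced calcium response which marks RGS4 activation or potentiation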
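System: HEK293 FlpIn-TREx cells, stable M3R, doxycycline-inducible RGS4. Timing: overnight RGS4 induction, 30 min dye load 37 °C, 20 min compound RT. Also added: carbachol, ECmax concentration. Measured by: Fluo4 fluorescence kinetic imaging of calcium. Evaluation: integrated calcium ratio converted to B score.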
MrgX1 ag: human MrgX1 receptor agonism, primary screen | MrgX1-HEK293 cells, Fluo-4 calcium fluorescence, agonist mode; hits give high values | AID 588627 | B-score at 10 µM | actives 0.44% (n = 310,000);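 active = calcium response B-score plate-corrected fluorescence ratio at least 3 library SD, with starting fluorescence B-score inside 5 SD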
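Test system: Stable human MrgX1 HEK293 cell line | Schedule: Overnight plating before 1 h dye loading | Read-out basis: Baseline-normalised fluorescence change ratio, B-scored | Detection: Kinetic calcium dye fluorescence, Fluo-4 NW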
MrgX1 PAM: allosterically activates human MrgX1 receptor signaling | actives 0.63% (n = 310,000) | B-score at 10 µM | MrgX1-HEK293, Fluo-4 calcium flux, FDSS; hits give high values | Q96LB2;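 active = plate-corrected calcium response at least 3 library SD above typical, normal starting fluorescence, not activating the receptor alone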;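 note: compound read alongside a low EC10 to EC30 dose of BAM8-22 agonist; peak minus trough fluorescence over baseline measured at the second addition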
RGS4 inh valid: RGS4 inhibitor validation; shares compounds with RGS4 inh; HEK293 M3R/RGS4, carbachol calcium Fluo-4 fluorescence; carbachol added at its EC20; 0 = buffer wells, 100 = carbachol control; calcium response, % at 10 µM; actives 65% (n = 1,700);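 active = duplicate-averaged calcium response above the buffer-only control mean plus 5 SD of those controls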;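 note: integrated fluorescence ratio F max minus min over baseline F0; higher response in RGS4-induced cells means RGS4 inhibition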
RGS4 uninduced: counter-screen for RGS4 inhibitors: effect in non-induced cells | shares compounds with RGS4 inh | HEK293 M3R non-induced, carbachol calcium Fluo-4; submaximal (EC20) carbachol stimulus; buffer wells 0%, carbachol control wells 100% | activity (percent), % at 10 µM | actives 20% (n = 1,900) | AID 493000; call rule not given here;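 note: RGS4 induction absent so cells express M3R without RGS4; higher means more calcium signal and flags a non-specific hit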
M3R basal Ca ctr: signal in non-induced cells without carbachol, RGS4 inhibitor counter-screen; shares compounds with RGS4 inh; HEK293 M3R/RGS4 non-induced, Fluo-4 calcium, no carbachol; normalised: buffer wells 0%, carbachol wells 100%; calcium response (agonist-mode artifact), % at 10 µM; actives 22% (n = 1,900); AID 493001;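 active = duplicate-averaged calcium rise in uninduced cells above buffer wells' mean plus 5 SD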
Hits are given with their value. Most compounds without a hit are left out; they make up all but 3.5% or so of the library.

Results for Cc1ccc(S(=O)(=O)NC(=O)COc2ccc([N+](=O)[O-])cc2)cc1 ?
MrgX1 antag: inactive; RGS4 inh: inactive; RGS4 pot: inactive; MrgX1 ag: inactive; MrgX1 PAM: inactive

Results for COc1ccc(N(Cc2cc3ccc(C)cc3[nH]c2=O)C(=O)c2ccco2)cc1 ?
MrgX1 antag: inactive; RGS4 inh: inactive; RGS4 pot: inactive; MrgX1 ag: inactive; MrgX1 PAM: inactive; RGS4 inh valid: inactive; RGS4 uninduced: inactive; M3R basal Ca ctr: inactive

How did CC(C)NC(=O)c1cc2cc(Br)ccc2oc1=O do in these assays?
MrgX1 antag: inactive; RGS4 inh: inactive; RGS4 pot: inactive; MrgX1 ag: inactive; MrgX1 PAM: inactive

Results for COC(=O)c1ccc(/C=C/C(=O)c2ccc(OC)c(OC)c2)cc1 ?
MrgX1 antag: inactive; RGS4 inh: 8.95; RGS4 pot: inactive; MrgX1 ag: inactive; MrgX1 PAM: inactive; RGS4 inh valid: 7.0%; RGS4 uninduced: 43.5%; M3R basal Ca ctr: inactive

What do the screens show for `O=S(=O)(c1ccccc1F)N1CCC(c2nc3ccccc3[nH]2)CC1`?
MrgX1 antag: inactive; RGS4 inh: inactive; RGS4 pot: inactive; MrgX1 ag: inactive; MrgX1 PAM: inactive

Results for Nc1c(-c2cccc([N+](=O)[O-])c2)nc2ccccn12 ?
MrgX1 antag: inactive; RGS4 inh: inactive; RGS4 pot: inactive; MrgX1 ag: inactive; MrgX1 PAM: inactive

How did COCCCNC(=S)N(CCCO)Cc1cc2cc3c(cc2[nH]c1=O)OCO3 do in these assays?
MrgX1 antag: inactive; RGS4 inh: inactive; RGS4 pot: inactive; MrgX1 ag: inactive; MrgX1 PAM: inactive; RGS4 uninduced: inactive; M3R basal Ca ctr: inactive

How did O=C(Nc1ccc(Br)cc1)c1cccc(S(=O)(=O)Nc2cnc3ccccc3c2)c1 do in these assays?
MrgX1 antag: inactive; RGS4 inh: 5.89; RGS4 pot: inactive; MrgX1 ag: inactive; MrgX1 PAM: inactive; RGS4 inh valid: 16.0%; RGS4 uninduced: inactive; M3R basal Ca ctr: inactive

How did C=CCNC(=S)NNc1nc2c(c(=O)[nH]1)C1(CCCC1)Cc1ccccc1-2 do in these assays?
MrgX1 antag: inactive; RGS4 inh: 9.83; RGS4 pot: inactive; MrgX1 ag: inactive; MrgX1 PAM: inactive; RGS4 inh valid: 22.0%; RGS4 uninduced: inactive; M3R basal Ca ctr: inactive

What do the screens show for `Cc1sc2ncnc(NCCCO)c2c1C`?
MrgX1 antag: inactive; RGS4 inh: inactive; RGS4 pot: inactive; MrgX1 ag: inactive; MrgX1 PAM: inactive

Results for CC(C)(C)c1ccc(-n2ncc3c2CCCC3NC(=O)CCN2CCCC2=O)cc1 (configuration not stated) ?
MrgX1 antag: inactive; RGS4 inh: inactive; RGS4 pot: inactive; MrgX1 ag: inactive; MrgX1 PAM: inactive

What do the screens show for `CCOC(=O)N1CCN(C(=O)CSCC(=O)Nc2nc(-c3ccc(Cl)s3)cs2)CC1`?
MrgX1 antag: inactive; RGS4 inh: inactive; RGS4 pot: inactive; MrgX1 ag: inactive; MrgX1 PAM: inactive; RGS4 inh valid: inactive; RGS4 uninduced: inactive; M3R basal Ca ctr: inactive

What do the screens show for `Cc1ccc(C)c(Oc2cc(F)nc(N)n2)c1`?
MrgX1 antag: inactive; RGS4 inh: inactive; RGS4 pot: inactive; MrgX1 ag: inactive; MrgX1 PAM: inactive

How did Cc1c(/C=N/NC(=O)c2ccc(O)cc2)c2ccccn2c1C(=O)c1ccc(F)cc1 do in these assays?
MrgX1 antag: inactive; RGS4 inh: inactive; RGS4 pot: inactive; MrgX1 ag: inactive; MrgX1 PAM: inactive

Results for COc1ccc(C(=O)/C=C/c2ccsc2)cc1CSCC(=O)O ?
MrgX1 antag: inactive; RGS4 inh: 4.99; RGS4 pot: inactive; MrgX1 ag: inactive; MrgX1 PAM: inactive; RGS4 inh valid: 10.0%; RGS4 uninduced: inactive; M3R basal Ca ctr: inactive

What do the screens show for `CC1=NOC(=O)/C1=C/c1ccc(O)c(Br)c1`?
MrgX1 antag: inactive; RGS4 inh: 9.1; RGS4 pot: inactive; MrgX1 ag: 38; MrgX1 PAM: inactive; RGS4 inh valid: 30%; RGS4 uninduced: inactive; M3R basal Ca ctr: 68%

What do the screens show for `CC(C)c1cc(O)c(-c2ccccc2)c(=O)n1-c1ccc(Cl)cc1`?
MrgX1 antag: inactive; RGS4 inh: inactive; RGS4 pot: inactive; MrgX1 ag: inactive; MrgX1 PAM: inactive

What do the screens show for `CCOc1ccc(C(CC(=O)O)NC(=O)Cc2ccc(Cl)cc2)cc1` (configuration not stated)?
MrgX1 antag: inactive; RGS4 inh: inactive; RGS4 pot: inactive; MrgX1 ag: inactive; MrgX1 PAM: inactive

How did NC(N)=NN=C1CCC(c2ccccc2)CC1 (configuration not stated) do in these assays?
MrgX1 antag: inactive; RGS4 inh: inactive; RGS4 pot: inactive; MrgX1 ag: inactive; MrgX1 PAM: inactive

What do the screens show for `O=C(/C=C/c1ccc(F)cc1)NCc1ccco1`?
MrgX1 antag: inactive; RGS4 inh: inactive; RGS4 pot: inactive; MrgX1 ag: inactive; MrgX1 PAM: inactive

What do the screens show for `COc1ccc(OC)c(-c2csc(N(CC3CCCO3)C(=O)C3CCCCC3)n2)c1` (configuration not stated)?
MrgX1 antag: inactive; RGS4 inh: 7.2; RGS4 pot: inactive; MrgX1 ag: inactive; MrgX1 PAM: inactive; RGS4 inh valid: 24%; RGS4 uninduced: inactive; M3R basal Ca ctr: inactive

What do the screens show for `Cn1c(CCNC(=O)c2ccco2)nc2cc(NC(=O)c3ccccc3)ccc21`?
MrgX1 antag: inactive; RGS4 inh: inactive; RGS4 pot: inactive; MrgX1 ag: inactive; MrgX1 PAM: inactive; RGS4 inh valid: inactive; RGS4 uninduced: inactive; M3R basal Ca ctr: inactive

What do the screens show for `O=C(CC1C(=O)NCCN1C(=O)Nc1ccccc1)Nc1cccc(Cl)c1` (configuration not stated)?
MrgX1 antag: inactive; RGS4 inh: inactive; RGS4 pot: inactive; MrgX1 ag: inactive; MrgX1 PAM: inactive; RGS4 inh valid: inactive; RGS4 uninduced: inactive; M3R basal Ca ctr: inactive

Results for CCOC(=O)N1CCN(c2cc(=O)n(-c3cccc(Br)c3)c(=O)[nH]2)CC1 ?
MrgX1 antag: inactive; RGS4 inh: inactive; RGS4 pot: inactive; MrgX1 ag: inactive; MrgX1 PAM: inactive

What do the screens show for `CCC(=O)Nc1ccc(S(=O)(=O)N2CCOCC2)cc1`?
MrgX1 antag: inactive; RGS4 inh: inactive; RGS4 pot: inactive; MrgX1 ag: inactive; MrgX1 PAM: inactive
